Results from ChEMBL document CHEMBL1152843, “Synthesis of new series of 5,6-dihydro-4H-1,2-oxazines via hetero Diels-Alder reaction and evaluation of antimicrobial activity” (2009).
Converted amounts (≈) assume the structure as drawn.

What was measured:
Format in all cases: functional
[1] = tested on: Fusarium verticillioides; experiment: Antifungal activity against Fusarium moniliforme after 48 hrs by cup diffusion method
[2] = tested on: Escherichia coli; experiment: Antibacterial activity against Escherichia coli MTCC 443 at 20 ug after 24 hrs by cup diffusion method; conditions: MTCC 443, 24 h, read-out: IZ
In short: (§1)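 Agar cup diffusion. Plates of sterile medium in 9 cm dishes were seeded with 1 × 10⁵ cfu of bacteria, with the suspension adjusted to at least 1 × 10⁵ cfu/ml in nutrient broth. Compound in DMF was placed in 5 mm cups and pre-diffused for 1 h. Plates were incubated at 37 °C for 24 h and the inhibition zone measured in mm. DMF served as negative control.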

[3] = tested on: Aspergillus flavus; experiment: Antifungal activity against Aspergillus flavus after 48 hrs by cup diffusion method
[4] = tested on: Escherichia coli; experiment: Antibacterial activity against Escherichia coli MTCC 443 after 24 hrs by cup diffusion method; conditions: MTCC 443, 24 h
[5] = tested on: Aspergillus niger; experiment: Antifungal activity against Aspergillus niger after 48 hrs by cup diffusion method
[6] = tested on: Klebsiella pneumoniae; experiment: Antibacterial activity against Klebsiella pneumoniae […] at 20 ug after 24 hrs by cup diffusion method; conditions: read-out: IZ; in short: as §1
[7] = tested on: Aspergillus niger; experiment: Antifungal activity against Aspergillus niger at 20 ug after 48 hrs by cup diffusion method; conditions: read-out: IZ
In short: (§2)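 Cup diffusion on 9 cm plates seeded with 1 × 10⁶ cfu of fungi, with spores adjusted to at least 1 × 10⁶ cfu/ml in potato dextrose broth. Compound in DMF was placed in 5 mm agar cups and left 1 h to diffuse. Plates were incubated at 28 °C for 48 h and the inhibition zone read in mm. DMF was the negative control.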

[8] = tested on: Pseudomonas aeruginosa; experiment: Antibacterial activity against Pseudomonas aeruginosa MTCC 1688 at 20 ug after 24 hrs by cup diffusion method; conditions: MTCC 1688, 24 h, read-out: IZ; in short: as §1
[9] = tested on: Fusarium oxysporum; experiment: Antifungal activity against Fusarium oxysporum after 48 hrs by cup diffusion method
[10] = tested on: Aspergillus flavus; experiment: Antifungal activity against Aspergillus flavus at 20 ug after 48 hrs by cup diffusion method; conditions: read-out: IZ; in short: as §2
[11] = tested on: Fusarium oxysporum; experiment: Antifungal activity against Fusarium oxysporum at 20 ug after 48 hrs by cup diffusion method; conditions: read-out: IZ; in short: as §2
[12] = tested on: Staphylococcus aureus; experiment: Antibacterial activity against Staphylococcus aureus MTCC 737 after 24 hrs by cup diffusion method; conditions: MTCC 737, 24 h
[13] = tested on: Klebsiella pneumoniae; experiment: Antibacterial activity against Klebsiella pneumoniae […] after 24 hrs by cup diffusion method
[14] = tested on: Staphylococcus aureus; experiment: Antibacterial activity against Staphylococcus aureus MTCC 737 at 20 ug after 24 hrs by cup diffusion method; conditions: MTCC 737, 24 h, read-out: IZ; in short: as §1
[15] = tested on: Fusarium verticillioides; experiment: Antifungal activity against Fusarium moniliforme at 20 ug after 48 hrs by cup diffusion method; conditions: read-out: IZ; in short: as §2
[16] = tested on: Pseudomonas aeruginosa; experiment: Antibacterial activity against Pseudomonas aeruginosa MTCC 1688 after 24 hrs by cup diffusion method; conditions: MTCC 1688, 24 h

SMILES | MIC [1] [µg/mL] | zone of inhibition at 20 µg/disc [2] [mm] | MIC [3] [µg/mL] | MIC [4] [µg/mL] | MIC [5] [µg/mL] | zone of inhibition at 20 µg/disc [6] [mm] | zone of inhibition at 20 µg/disc [7] [mm] | zone of inhibition at 20 µg/disc [8] [mm] | MIC [9] [µg/mL] | zone of inhibition at 20 µg/disc [10] [mm] | zone of inhibition at 20 µg/disc [11] [mm] | MIC [12] [µg/mL] | MIC [13] [µg/mL] | zone of inhibition at 20 µg/disc [14] [mm] | zone of inhibition at 20 µg/disc [15] [mm] | MIC [16] [µg/mL]
Cc1ccc(C2=NOC(C#N)CC2)cc1 (centres undefined) | 30 (≈ 150 µM) | 11.5 | 35 (≈ 175 µM) | 25 (≈ 125 µM) | 40 (≈ 200 µM) | 16.7 | 6.83 | 12.7 | 25 (≈ 125 µM) | 7.5 | 13.7 | 15 (≈ 74.9 µM) | 20 (≈ 99.9 µM) | 23.5 | 10.5 | 20 (≈ 99.9 µM)
OCC1CCC(c2ccc3c(c2)CCC3)=NO1 (centres undefined) | 35 (≈ 151 µM) | 10.5 | 30 (≈ 130 µM) | 35 (≈ 151 µM) | 30 (≈ 130 µM) | 17.7 | 7.66 | 13.7 | 25 (≈ 108 µM) | 9.83 | 18.8 | 20 (≈ 86.5 µM) | 25 (≈ 108 µM) | 10.7 | 13.7 | 20 (≈ 86.5 µM)
CCOC(=O)C1CCC(c2ccc(OC)cc2)=NO1 (centres undefined) | 20 (≈ 76 µM) | 24.7 | 10 (≈ 38 µM) | 35 (≈ 133 µM) | 15 (≈ 57 µM) | 14.8 | 24.2 | 23.7 | 10 (≈ 38 µM) | 25.5 | 30.7 | 20 (≈ 76 µM) | 25 (≈ 95 µM) | 16.7 | 28 | 20 (≈ 76 µM)
COc1ccc(C2=NOC(CCl)CC2)cc1 (centres undefined) | 15 (≈ 62.6 µM) | 9.5 | 15 (≈ 62.6 µM) | 20 (≈ 83.4 µM) | 20 (≈ 83.4 µM) | 17.7 | 19.5 | 29.5 | 10 (≈ 41.7 µM) | 21.7 | 29.7 | 10 (≈ 41.7 µM) | 10 (≈ 41.7 µM) | 14.7 | 25.2 | 15 (≈ 62.6 µM)
Cc1ccc(C2=NOC(C#N)CC2)cc1C (centres undefined) | 15 (≈ 70 µM) | 15.5 | 20 (≈ 93.3 µM) | 25 (≈ 117 µM) | 20 (≈ 93.3 µM) | 19.8 | 11.7 | 15.2 | 15 (≈ 70 µM) | 12.2 | 21.5 | 10 (≈ 46.7 µM) | 15 (≈ 70 µM) | 21.5 | 15.7 | 15 (≈ 70 µM)
c1cc2c(cc1CC1CCC(c3ccc4c(c3)CCC4)=NO1)OCO2 (centres undefined) | 20 (≈ 59.6 µM) | 11.5 | 15 (≈ 44.7 µM) | 25 (≈ 74.5 µM) | 20 (≈ 59.6 µM) | 16.5 | 18.7 | 21.5 | 15 (≈ 44.7 µM) | 20.7 | 26.7 | 10 (≈ 29.8 µM) | 15 (≈ 44.7 µM) | 15.7 | 21.5 | 15 (≈ 44.7 µM)
Cc1ccc(C2=NOC(CCl)CC2)cc1 (centres undefined) | 10 (≈ 44.7 µM) | 15.7 | 15 (≈ 67.1 µM) | 20 (≈ 89.4 µM) | 15 (≈ 67.1 µM) | 16.5 | 13.8 | 11.5 | 15 (≈ 67.1 µM) | 14.5 | 20.8 | 10 (≈ 44.7 µM) | 15 (≈ 67.1 µM) | 16.7 | 17.7 | 15 (≈ 67.1 µM)
CCOC(=O)C1CCC(c2ccc(OC)c(OC)c2)=NO1 (centres undefined) | 30 (≈ 102 µM) | 14.7 | 35 (≈ 119 µM) | 30 (≈ 102 µM) | 35 (≈ 119 µM) | 20.7 | 8 | 25.7 | 35 (≈ 119 µM) | 9.66 | 16.7 | 15 (≈ 51.1 µM) | 20 (≈ 68.2 µM) | 16.5 | 11.7 | 15 (≈ 51.1 µM)
Cc1ccc(C2=NOC(Cc3ccc4c(c3)OCO4)CC2)cc1 (centres undefined) | 20 (≈ 64.6 µM) | 10.7 | 15 (≈ 48.5 µM) | 25 (≈ 80.8 µM) | 20 (≈ 64.6 µM) | 19.7 | 15.7 | 11.2 | 10 (≈ 32.3 µM) | 17.8 | 24.5 | 15 (≈ 48.5 µM) | 20 (≈ 64.6 µM) | 12.8 | 19.5 | 20 (≈ 64.6 µM)
